Experimental data: ChEMBL document CHEMBL1129059, “Antitumor properties of some 2-[(dimethylamino)methyl]phenylgold(III) complexes” (J Med Chem, 1996)

How the values were obtained:
Assay type in all cases: functional, organism-based
[1] = system: Mus musculus; test: Compound was evaluated for antitumor activity (RTV) in HT1376 carcinoma Xenograft, at a dosage 6.25 mg/kg on day 14; design: dose 6.25 mg/kg
How it was run: (§1)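 HT1376 tumor fragments implanted subcutaneously in nude mice flanks; mice with established palpable tumors randomized into groups of 6 (controls 10). Compounds given intraperitoneally as suspensions in 0.5% carboxymethylcellulose in 0.9% saline, on days 0, 7, 14 and 21. Tumor dimensions on days 0, 7, 14, 21, 28. RTV = 100(mean tumor volume at assessment)/(mean start volume).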

[2] = system: Mus musculus; test: Compound was evaluated for antitumor activity (RTV) in HT1376 carcinoma Xenograft, at a dosage 6.25 mg/kg on day 21; design: dose 6.25 mg/kg; how it was run: as §1
[3] = system: Mus musculus; test: Compound was evaluated for antitumor activity (T/C) in PNX/109/TC carcinoma Xenograft, at a dosage 10 mg/kg on day 14; design: dose 10 mg/kg
How it was run: (§2)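 PNX/109/TC (CH1) ovarian tumor fragments implanted subcutaneously in the flanks of nude mice. Once tumors were palpable, mice were randomized into 6 per treated group and 10 controls. Dosing was ip in arachis oil on days 0, 7, 14 and 21, at the MTD and two 2-fold dilutions, with tumor dimensions taken on days 0, 7, 14, 21 and 28. T/C is treated RTV over control RTV, with RTV relative to start volume.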

[4] = system: Mus musculus; test: Compound was evaluated for antitumor activity (T/C) in PNX/109/TC carcinoma Xenograft, at a dosage 10 mg/kg on day 7; design: dose 10 mg/kg; how it was run: as §2
[5] = system: Mus musculus; test: Compound was evaluated for antitumor activity (RTV) in HT1376 carcinoma Xenograft, at a dosage 25 mg/kg on day 14; design: dose 25 mg/kg; how it was run: as §1
[6] = system: Mus musculus; test: Compound was evaluated for antitumor activity (RTV) in HT1376 carcinoma Xenograft, at a dosage 25 mg/kg on day 21; design: dose 25 mg/kg; how it was run: as §1
[7] = system: Mus musculus; test: Compound was evaluated for antitumor activity (RTV) in HT1376 carcinoma Xenograft, at a dosage 25 mg/kg on day 28; design: dose 25 mg/kg; how it was run: as §1
[8] = system: Mus musculus; test: Compound was evaluated for antitumor activity (RTV) in HT1376 carcinoma Xenograft, at a dosage 25 mg/kg on day 7; design: dose 25 mg/kg; how it was run: as §1
[9] = system: Mus musculus; test: Compound was evaluated for antitumor activity (T/C) in HT1376 carcinoma Xenograft, at a dosage 25 mg/kg on day 14; design: dose 25 mg/kg
How it was run: (§3)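 Subcutaneous HT1376 xenografts in nude mice, 6 per treated group and 10 controls. Intraperitoneal dosing as suspensions in 0.5% carboxymethylcellulose/0.9% saline on days 0, 7, 14, 21; tumors measured weekly to day 28. T/C = RTV of treated group / RTV of untreated control group; significance by t-test at the 5% level.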

[10] = system: Mus musculus; test: Compound was evaluated for antitumor activity (T/C) in HT1376 carcinoma Xenograft, at a dosage 25 mg/kg on day 21; design: dose 25 mg/kg; how it was run: as §3
[11] = system: Mus musculus; test: Compound was evaluated for antitumor activity (T/C) in HT1376 carcinoma Xenograft, at a dosage 25 mg/kg on day 28; design: dose 25 mg/kg
How it was run: (§4)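 Nude mice carrying subcutaneous flank HT1376 fragments; treatment began once tumors were established and palpable, randomized into groups of 6 treated and 10 control mice. Dosing was ip as a suspension in 0.5% carboxymethylcellulose in 0.9% saline on days 0, 7, 14 and 21, at the MTD and two 2-fold dilutions. Tumors were measured on days 0-28. RTV = 100(mean volume at assessment)/(mean start volume); T/C = treated RTV/control RTV.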

[12] = system: Mus musculus; test: Compound was evaluated for antitumor activity (T/C) in HT1376 carcinoma Xenograft, at a dosage 25 mg/kg on day 7; design: dose 25 mg/kg; how it was run: as §4
[13] = system: Mus musculus; test: Compound was evaluated for antitumor activity (T/C) in HT1376 carcinoma Xenograft, at a dosage 6.25 mg/kg on day 14; design: dose 6.25 mg/kg; how it was run: as §4
[14] = system: Mus musculus; test: Compound was evaluated for antitumor activity (T/C) in HT1376 carcinoma Xenograft, at a dosage 6.25 mg/kg on day 21; design: dose 6.25 mg/kg; how it was run: as §4
[15] = system: Mus musculus; test: Compound was evaluated for antitumor activity (T/C) in HT1376 carcinoma Xenograft, at a dosage 6.25 mg/kg on day 7; design: dose 6.25 mg/kg; how it was run: as §4
[16] = system: Mus musculus; test: Compound was evaluated for antitumor activity (T/C) in HT1376 carcinoma Xenograft, at a dosage 12.5 mg/kg on day 21; design: dose 12.5 mg/kg; how it was run: as §3
[17] = system: Mus musculus; test: Compound was evaluated for antitumor activity (T/C) in HT1376 carcinoma Xenograft, at a dosage 12.5 mg/kg on day 28; design: dose 12.5 mg/kg; how it was run: as §3
[18] = system: Mus musculus; test: Compound was evaluated for antitumor activity (T/C) in PNX/109/TC carcinoma Xenograft, at a dosage 20 mg/kg on day 21; design: dose 20 mg/kg; how it was run: as §2
[19] = system: Mus musculus; test: Compound was evaluated for antitumor activity (T/C) in PNX/109/TC carcinoma Xenograft, at a dosage 20 mg/kg on day 28; design: dose 20 mg/kg; how it was run: as §2
[20] = system: Mus musculus; test: Compound was evaluated for antitumor activity (T/C) in PNX/109/TC carcinoma Xenograft, at a dosage 20 mg/kg on day 7; design: dose 20 mg/kg; how it was run: as §2
[21] = system: Mus musculus; test: Compound was evaluated for antitumor activity (T/C) in PNX/109/TC carcinoma Xenograft, at a dosage 5 mg/kg on day 14; design: dose 5 mg/kg; how it was run: as §2
[22] = system: Mus musculus; test: Compound was evaluated for antitumor activity (T/C) in PNX/109/TC carcinoma Xenograft, at a dosage 5 mg/kg on day 21; design: dose 5 mg/kg; how it was run: as §2
[23] = system: Mus musculus; test: Compound was evaluated for antitumor activity (T/C) in PNX/109/TC carcinoma Xenograft, at a dosage 5 mg/kg on day 28; design: dose 5 mg/kg; how it was run: as §2
[24] = system: Mus musculus; test: Compound was evaluated for antitumor activity (T/C) in PNX/109/TC carcinoma Xenograft, at a dosage 5 mg/kg on day 7; design: dose 5 mg/kg; how it was run: as §2
[25] = system: Mus musculus; test: Compound was evaluated for antitumor activity (RTV) in HT1376 carcinoma Xenograft, at a dosage 12.5 mg/kg on day 21; design: dose 12.5 mg/kg; how it was run: as §1
[26] = system: Mus musculus; test: Compound was evaluated for antitumor activity (RTV) in HT1376 carcinoma Xenograft, at a dosage 12.5 mg/kg on day 28; design: dose 12.5 mg/kg; how it was run: as §1
[27] = system: Mus musculus; test: Compound was evaluated for antitumor activity (RTV) in PNX/109/TC carcinoma Xenograft, at a dosage 10 mg/kg on day 21; design: dose 10 mg/kg
How it was run: (§5)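 PXN/109/TC (CH1) ovarian tumor fragments implanted subcutaneously in nude mice flanks; established palpable tumors, groups of 6 (controls 10). Dosed intraperitoneally as suspension in arachis oil on days 0, 7, 14, 21. Tumors measured days 0, 7, 14, 21, 28. RTV = 100(mean tumor volume at assessment)/(mean start volume).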

[28] = system: Mus musculus; test: Compound was evaluated for antitumor activity (RTV) in PNX/109/TC carcinoma Xenograft, at a dosage 20 mg/kg on day 14; design: dose 20 mg/kg; how it was run: as §5
[29] = system: Mus musculus; test: Compound was evaluated for antitumor activity (RTV) in PNX/109/TC carcinoma Xenograft, at a dosage 20 mg/kg on day 21; design: dose 20 mg/kg; how it was run: as §5
[30] = system: Mus musculus; test: Compound was evaluated for antitumor activity (RTV) in PNX/109/TC carcinoma Xenograft, at a dosage 20 mg/kg on day 28; design: dose 20 mg/kg; how it was run: as §5
[31] = system: Mus musculus; test: Compound was evaluated for antitumor activity (RTV) in PNX/109/TC carcinoma Xenograft, at a dosage 20 mg/kg on day 7; design: dose 20 mg/kg; how it was run: as §5
[32] = system: Mus musculus; test: Compound was evaluated for antitumor activity (RTV) in PNX/109/TC carcinoma Xenograft, at a dosage 5 mg/kg on day 21; design: dose 5 mg/kg; how it was run: as §5
[33] = system: Mus musculus; test: Compound was evaluated for antitumor activity (RTV) in PNX/109/TC carcinoma Xenograft, at a dosage 5 mg/kg on day 14; design: dose 5 mg/kg; how it was run: as §5

Q: How did the RTV [1] turn out when “Acetato[2-(dimethylamino)methyl]phenyl-C,N]gold-(III)” was run?
A: Its RTV is 724.

Q: And the RTV [2]?
A: Its RTV is 953.

Q: And the T/C [3]?
A: The T/C was 0.9.

Q: What about the T/C [4] of the same substance?
A: The T/C was 0.76.

Q: What about the RTV [5] of the same substance?
A: The RTV was 454.

Q: What about the RTV [6] of the same substance?
A: Its RTV is 671.

Q: What about the RTV [7] of the same substance?
A: The RTV was 870.

Q: And the RTV [8]?
A: The RTV was 258.

Q: And the T/C [9]?
A: Its T/C is 0.9.

Q: What about the T/C [10] of the same substance?
A: Its T/C is 0.76.

Q: What about the T/C [11] of the same substance?
A: The T/C was 0.6.

Q: And the T/C [12]?
A: The T/C was 0.93.

Q: And the T/C [13]?
A: Its T/C is 1.43.

Q: And the T/C [14]?
A: The T/C was 1.07.

Q: What about the T/C [15] of the same substance?
A: Its T/C is 1.37.

Q: What about the T/C [16] of the same substance?
A: The T/C was 0.77.

Q: What about the T/C [17] of the same substance?
A: Its T/C is 0.75.

Q: What about the T/C [18] of the same substance?
A: The T/C was 0.51.

Q: And the T/C [19]?
A: Its T/C is 0.77.

Q: And the T/C [20]?
A: The T/C was 0.74.

Q: And the T/C [21]?
A: Its T/C is 0.8.

Q: What about the T/C [22] of the same substance?
A: The T/C was 0.84.

Q: What about the T/C [23] of the same substance?
A: The T/C was 1.08.

Q: And the T/C [24]?
A: Its T/C is 0.69.

Q: What about the RTV [25] of the same substance?
A: The RTV was 682.

Q: And the RTV [26]?
A: Its RTV is 1080.

Q: And the RTV [27]?
A: The RTV was 515.

Q: And the RTV [28]?
A: Its RTV is 200.

Q: And the RTV [29]?
A: Its RTV is 258.

Q: And the RTV [30]?
A: The RTV was 481.

Q: And the RTV [31]?
A: The RTV was 173.

Q: And the RTV [32]?
A: Its RTV is 423.

Q: And the RTV [33]?
A: Its RTV is 282.
